# In ChEMBL document CHEMBL1147686, “Non-peptide calcitonin gene-related peptide receptor antagonists from a benzodiazepinone lead” (Bioorg Med Chem Lett, 2006):
# Experiments:
# [1] = biological target: T1, Calcitonin-gene-related peptide receptor, CALCRL/RAMP1 (Homo sapiens, UniProt O60894+Q16602); assay: Displacement of [125I]CGRP from human cloned CLR/RAMP1 receptor expressed in E10 cells; assay type: cell-based
# [2] = biological target: T1, Calcitonin-gene-related peptide receptor, CALCRL/RAMP1; assay: Antagonist activity at human cloned CLR/RAMP1 receptor expressed in E10 cells measured as inhibition of CGRP-mediated cAMP production at 17 uM; assay type: functional, cell-based
# [3] = biological target: T1, Calcitonin-gene-related peptide receptor, CALCRL/RAMP1; assay: Antagonist activity at human cloned CLR/RAMP1 receptor expressed in E10 cells measured as inhibition of CGRP-mediated cAMP production; assay type: functional, cell-based
# How it was run: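 Whole E10 cells stably expressing cloned human CLR/RAMP1; antagonist tested against CGRP-stimulated cAMP production, IC50 from inhibition of the cAMP response.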
# [4] = biological target: T1, Calcitonin-gene-related peptide receptor, CALCRL/RAMP1; assay: Displacement of [125I]CGRP from human cloned CLR/RAMP1 receptor expressed in SK-N-MC cells at 100 uM; assay type: cell-based
# [5] = Half life in iv dosed rat; assay type: ADME, organism-based; details: in vivo
# How it was run: (§1)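 Rats received compound intravenously; plasma half-life and clearance derived from the iv profile.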
# [6] = Oral bioavailability in rat; assay type: ADME, organism-based; details: in vivo
# [7] = Cmax in rat; assay type: ADME, organism-based; details: in vivo
# [8] = biological target: Calcitonin-gene-related peptide receptor; CALCRL/RAMP1 (Rattus norvegicus) (UniProt Q63118+Q9JJ74); assay: Displacement of [125I]CGRP from rat CLR/RAMP1 receptor at 100 uM; assay type: protein-complex assay
# [9] = Clearance in iv dosed rat; assay type: ADME, organism-based; details: in vivo; how it was run: as §1
# T1 sequence (O60894 whole entry): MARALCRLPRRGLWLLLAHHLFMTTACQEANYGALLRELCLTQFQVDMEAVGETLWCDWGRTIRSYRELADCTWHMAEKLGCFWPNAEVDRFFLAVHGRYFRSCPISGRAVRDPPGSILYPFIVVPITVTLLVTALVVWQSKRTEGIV
# T1 sequence (Q16602 whole entry): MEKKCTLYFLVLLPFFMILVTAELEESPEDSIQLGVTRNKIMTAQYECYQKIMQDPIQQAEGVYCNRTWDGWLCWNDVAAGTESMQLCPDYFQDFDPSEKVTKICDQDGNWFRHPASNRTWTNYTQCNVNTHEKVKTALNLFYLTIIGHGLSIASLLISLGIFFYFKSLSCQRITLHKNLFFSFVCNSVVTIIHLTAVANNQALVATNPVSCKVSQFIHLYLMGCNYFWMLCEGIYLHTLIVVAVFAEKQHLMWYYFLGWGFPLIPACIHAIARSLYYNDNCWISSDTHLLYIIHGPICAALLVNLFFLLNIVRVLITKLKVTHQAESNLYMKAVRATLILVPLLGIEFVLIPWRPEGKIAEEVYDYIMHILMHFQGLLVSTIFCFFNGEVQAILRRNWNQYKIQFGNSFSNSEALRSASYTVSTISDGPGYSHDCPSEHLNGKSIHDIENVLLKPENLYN
SMILES,Ki [1],IC50 [3],other results
CN1C(=O)[C@H](NC(=O)Nc2ccc3c(c2)CCC2(C3)NC(=O)NC2=O)N=C(c2ccccc2)c2ccccc21 (some centres not stated),4250 nM,,inhibition [2]: 57%
O=C(N[C@@H]1N=C(c2ccccc2)c2ccccc2N(CC(F)(F)F)C1=O)N1CCC(N2CCc3ccccc3NC2=O)CC1,61 nM,43 nM,
CC(C)N1C(=O)C(NC(=O)N2CCC(N3Cc4ccccc4N(C)C3=O)CC2)N=C(c2ccccc2)c2ccccc21 (racemic),,,inhibition [4]: 33%
CN1C(=O)C(NC(=O)N2CCC(n3c(=O)[nH]c4ccccc43)CC2)N=C(c2ccccc2)c2ccccc21 (racemic),> 13000 nM,,
CN1C(=O)[C@H](NC(=O)N2CCC(N3Cc4ccccc4NC3=O)CC2)N=C(c2ccccc2)c2ccccc21,2200 nM,3640 nM,
CCN1C(=O)[C@H](NC(=O)N2CCC(N3Cc4ccccc4NC3=O)CC2)N=C(c2ccccc2)c2ccccc21,897 nM,990 nM,
O=C(N[C@@H]1N=C(c2ccccc2)c2ccccc2N(CC(F)(F)F)C1=O)N1CCC(N2Cc3ccccc3NC2=O)CC1,44 nM,38 nM,Kb [3]: 77 nM; Kb ([3]; read-out: pA2 (converted)): 79.4 nM; half-life [5]: 1.7 h; bioavailability [6]: 10%; Cmax [7]: 240 nM; inhibition [8]: 35%; clearance [9]: 20 mL/min/kg
CC(C)N1C(=O)C(NC(=O)N2CCC(N3Cc4ccccc4NC3=O)CC2)N=C(c2ccccc2)c2ccccc21 (racemic),1060 nM,1810 nM,
CN1C(=O)[C@@H](NC(=O)N2CCC(N3Cc4ccccc4NC3=O)CC2)N=C(c2ccccc2)c2ccccc21,8400 nM,4450 nM,
O=C(N[C@H](Cc1cc(Br)c(O)c(Br)c1)C(=O)N1CCN(c2ccccc2)CC1)N1CCC(n2c(O)nc3ccccc32)CC1,83 nM,75 nM,
O=C(N[C@@H]1N=C(c2ccccc2)c2ccccc2N(CC(F)(F)F)C1=O)N1CCC(n2c(=O)[nH]c3ccccc32)CC1,2370 nM,1580 nM,
